MRP1 act – H69AR viability gain despite doxorubicin, primary screen, MRP-1 activator project, H69AR cells, CellTiter-Glo; 140,000 tested, 0.61% active; viability rescue; viability increase, % at 10 µM;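 active = viability gain under doxorubicin at or above a set limit, the compound median plus 3 SD, cut at about 4.7% in these data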;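 also: MRP-1 overexpressing cells given doxorubicin 25 µM after compound pretreatment; 18-22 h compound pretreatment then 72 h with doxorubicin before readout; 0% = doxorubicin-only wells and 100% = vehicle-treated cells without doxorubicin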
Phagocytosis inh – inhibitors of macrophage phagocytosis, primary screen, imaging, J774A.1 cells, IgG beads; AID 1029, 2008; inhibition, % at 5 µM; 110,000 tested, 0.07% active; J774A.1 macrophage IgG-bead phagocytosis;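 active = inhibition above the mean of the plate negative controls plus 5 SD, cut at about 13% in these data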;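 also: phagocytic index as fraction of beads internalized from green versus red external bead signal; plate controls were DMSO negative control for no effect and cytochalasin-D positive control for full effect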
BB579 growth dn – growth inhibitors of yeast BB579 in restrictive medium, primary screen, yeast lifespan-shortening project, S. cerevisiae | 140,000 tested, 0.51% active | OD615, 48 h | inhibition, % at 10 µM;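 active = inhibition above a set limit, 3 SD over the mean compound inhibition, cut at about 44% in these data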
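System: DeaD yeast strain BB579; buffer or medium: CSMM-D dextrose restrictive medium; technique: OD at 615 nm; schedule: 4 h cell preincubation, 48 h compound exposure, 30 °C humidified; doses: single 10 µM dose; controls: amphotericin B 10 µg/mL, positive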
MRP reversal – reversal of MRP1-mediated doxorubicin resistance, primary screen, H69AR cells, doxorubicin co-treatment | H69AR cells + 2 uM doxorubicin, CellTiter-Glo, 72 h | differential viability (reversal), % at 10 µM | 85,000 tested, 0.04% active | AID 602, 2007;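 active = viability drop by adding the cancer drug above about 55%, with treated viability meeting a 40% cutoff, limit read from the data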;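 also: viability without doxorubicin minus viability with 2 µM doxorubicin for each compound; larger differential means the compound sensitizes cells more to doxorubicin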
Yeast lifespan up – compounds extending yeast replicative lifespan, primary screen, S. cerevisiae, OD615 | 130,000 tested, 0.68% active | S. cerevisiae growth with nicotinamide; deaD strain in restrictive glucose medium | inhibition of the nicotinamide effect, % at 10 µM;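 active = inhibition above a set limit, placed 3 SD over the median of all compounds, cut at about 26% in these data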;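 also: 0% = nicotinamide-treated wells and 100% = cells grown without nicotinamide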
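Test system: DeaD-strain S. cerevisiae / Buffer or medium: restrictive glucose medium / Also added: nicotinamide 1.5 mM / Doses: one concentration, 10 µM, DMSO 0.25% / Schedule: 48 h at 30 °C / Signal: OD615 measurement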
sdo1 growth – growth rescue of sdo1-depleted yeast, primary screen, S. cerevisiae, bone marrow failure model | 140,000 tested, 0.21% active | z-score at 10 µM | S. cerevisiae sdo1-depleted JHY4D growth rescue, OD600 30 h; hits give high values; pdr5 snq2 efflux-pump mutant strain;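 active = z-score above 3 at both the 24 hr and the 30 hr optical density reads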;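 also: z-score against mean and SD of all compound wells on the same plate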
* hit, by the source's call; . = not tested or not shown. This is a sample that favours compounds with a hit; in the whole collection about 2.1% have one here.

SMILES	MRP1 act	Phagocytosis inh	BB579 growth dn	MRP reversal	Yeast lifespan up	sdo1 growth
Cc1nc2ccc(S(=O)(=O)Nc3cccc(-c4nc5cccnc5s4)c3C)cc2s1	1.1	.	-20.4	.	3.1	-0.77
COc1ccc(NC(=O)C2C(=O)NC3(C)CC2c2ccccc2O3)cc1 (configuration not stated)	4.9*	-0.9	-26.5	17.9	3.2	1.73
COc1ccc(N=C2SC(CC(=O)Nc3ccccc3)C(=O)N2CC2CCCO2)cc1 (configuration not stated)	-1.2	-0.7	-23.0	-1.3	-13.5	-0.96
CCc1cc(C=NC2CCCCC2)c(O)s1	0.6	-0.3	10.6	4.6	-13.5	-0.75
O=C(Nc1cccc(Cl)c1)c1ccc2c(=O)n3c(nc2c1)CCCCC3	-0.7	-2.0	-39.3	-34.5	59.2*	-2.19
CCOc1cc2[nH]c(=O)n(CCC(=O)NCCc3ccccc3)c(=O)c2cc1OCC	-6.6	1.8	-18.4	8.6	-12.1	-0.46
COc1ccc(Cl)cc1NC(=O)C(C)Sc1nncn1C (configuration not stated)	-3.0	2.6	-25.6	11.2	7.0	0.94
Cc1ccccc1N1CN(Cc2ccco2)CNC1=S	-1.2	-9.5	-16.4	.	-0.2	-0.16
Cc1n[nH]c(=S)n(/N=C/c2ccccn2)c1=O	6.0*	-0.8	-28.1	7.6	0.8	1.56
COc1ccccc1NC(=O)N(Cc1ccc2c(c1)OCO2)Cc1nc2ccccc2c(=O)[nH]1	-0.9	-2.2	-58.3	-10.4	-8.7	-0.45
CCNCCNC(=O)c1c(O)c2cccc3c2n(c1=O)CCC3	-1.5	-0.4	-52.6	-20.2	70.1*	-1.49
CCc1cc(=O)oc2cc(C)c(CN3CCCC(C)C3)c(O)c12 (configuration not stated)	-0.3	1.4	-35.0	3.9	30.2*	-0.49
Cc1nnc(NC(=O)c2ccco2)s1	5.6*	-0.5	-8.4	-0.3	-8.8	0.06
O=c1cc(CO)oc(CN2CCN(Cc3ccccc3)CC2)c1O	0.1	-0.4	-14.4	4.9	4.0	0.12
Cc1ccc(/C=C2\SC(=S)N(CCCC(=O)Nc3ccccn3)C2=O)cc1	6.8*	.	-50.9	.	3.8	1.59
CCn1nc(C)c(NC(=O)/C=C/c2ccc(OC)c(COc3ccc(Cl)cc3Br)c2)c1C	7.2*	.	-27.2	12.1	.	-0.93
Cc1ccc(-c2nc3ccc(NS(=O)(=O)c4ccccc4)cc3[nH]2)o1	-0.8	142.8*	-4.5	3.5	-2.2	-0.2
C=C(C)COc1ccc(-c2n[nH]c(C)c2-c2ccc(Br)cc2)c(O)c1	-6.3	.	-30.6	-32.6	-15.1	-2.04
CCC1(CC)C(=O)NC(=O)NC1=Nc1cccc(OC)c1	0.7	-0.3	-55.8	14.1	0.3	-0.52
CC(C)(C)C(=O)O/N=C1/C(=O)N(c2ccccc2)c2ccccc21	-4.8	.	67.2*	.	-14.5	-2.13
Cc1cc(N/N=C/c2ccccc2Cl)nc(NCc2ccccc2)n1	7.1*	-9.1	-31.9	.	-9.1	-1.73
Cn1c(SCC(=O)N/N=C/c2ccc([N+](=O)[O-])s2)nnc1-c1ccc(Cl)cc1	-4.8	.	99.4*	.	-6.5	-2.37
COc1cccc(NC(=S)N(CCCN2CCOCC2)Cc2cn(C)c3ccccc23)c1	-3.4	-4.9	-7.5	.	1.0	-0.45
Nc1nonc1-c1noc(-c2ccccc2)n1	3.1	.	-6.0	.	-5.9	-0.31
COc1ccc(/C(O)=C/C(=O)C(=O)Nc2c(C)n(C)n(-c3ccccc3)c2=O)cc1	0.0	-5.2	-34.3	.	72.6*	0.71
SMILES	MRP1 act	Phagocytosis inh	BB579 growth dn	MRP reversal	Yeast lifespan up	sdo1 growth
O=C(c1cnn2c(C(F)(F)F)cc(-c3cccs3)nc12)N1CCN(C(c2ccccc2)c2ccccc2)CC1	8.3*	.	-19.6	5.2	.	-0.97
COc1cccc(CNC(=O)CCNC(=O)Cn2ccc3ccccc3c2=O)c1	-1.1	.	-39.5	.	-28.6	0.35
CCN(CC)CCn1c2ccccc2c2cnc(N)c(C#N)c21	-5.9	-0.5	-27.5	-0.6	-2.0	-1.78
Cc1cc(C(=O)OC(C(=O)Nc2cccc(C(F)(F)F)c2)c2ccccc2)c(C)o1 (configuration not stated)	-0.9	-7.2	-34.8	.	-2.5	-0.33
CCN(CC)C(=O)Nc1c(C)n(C)n(-c2ccccc2)c1=O	3.2	.	-29.0	17.5	.	0.47
COc1ccc(NC(=O)C2CCCN2S(=O)(=O)c2cccc3cccnc23)c(OC)c1 (configuration not stated)	-2.4	0.2	98.2*	-6.0	-12.3	-2.93
Cc1cccc(N2CCN(C(=O)Cc3ccc(Br)cc3)CC2)c1C	7.9*	1.6	-49.1	3.3	-8.8	-1.26
Fc1ccc(-c2nc3ccccc3c3nc4ccccc4n23)cc1	-3.3	-0.3	-23.3	.	-3.7	-1.29
Cc1cc(C)c2c(N=NN3CCCCC3)[nH]nc2n1	-1.8	-1.1	85.3*	.	-7.9	-0.37
Cc1ccc(-c2cc(-c3cccc(F)c3)n[nH]2)c(O)c1	-5.1	-1.1	-10.7	-22.1	-10.5	-1.69
CCc1nc2cc(C)nn2c2nc3ccccc3n12	-0.4	0.9	10.4	-6.2	-20.6	0.86
CC1=NN(c2cccc(C(=O)O)c2)C(=O)/C1=C\C=C\c1ccco1	-3.9	.	-30.8	-13.0	.	1.39
Cc1ccc(/C(N)=N/OC(=O)c2ccc(Cl)cc2Cl)cc1	-2.1	-0.2	98.7*	.	-11.1	-1.76
O=C(CN1CCN(c2ccccc2)CC1)Nc1ccc2c(c1)CCC2	-1.3	.	-38.3	.	3.2	0.03
O=c1c(-c2ccc(Cl)cc2)[n+]([O-])c2ccccc2n1OCc1ccccn1	0.4	.	-40.7	.	45.3*	-0.36
CCCCc1oc2ccccc2c1C(=O)c1cc(I)c(OCCN(CC)CC)c(I)c1	-3.9	.	99.0*	-4.1	-9.8	-1.82
O=C(OCC(=O)N1CCc2ccccc21)c1c2c(nc3ccccc13)CCCCC2	-0.7	-6.6	-2.2	.	-6.0	-0.68
COc1ccccc1N(C(=O)c1snc(C(N)=O)c1N)C(C(=O)NCCC(C)C)c1ccco1 (configuration not stated)	-0.2	-1.9	-13.4	6.9	-19.2	-0.2

Screens (PubChem BioAssay)
